According to ChEMBL document CHEMBL1122781, “[(Aminomethyl)aryloxy]acetic acid esters. A new class of high-ceiling diuretics. 1. Effects of nitrogen and aromatic nuclear substitution” (J Med Chem, 1984):

Tests used:
Rattus norvegicus [1] = test: Diuretic activity was evaluated by measuring amount of Na+ during 0-6 hr in urine of normotensive saline loaded rats at 30.0mg/kg, po; format: ADME, organism-based; conditions: in vivo, 30 mg/kg
In short: (§1)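 Male normotensive Sprague–Dawley rats (275–375 g), eight per group. Test compound or vehicle (0.2% methylcellulose in water, 2 mL/kg) is given by mouth, followed at once by a 0.9% saline load equal to 5% of body weight. Rats are housed in metabolism cages without food or water. Urine is collected at 2, 6 and 24 h and assayed for Na+, K+, Cl−, uric acid and osmolality.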

Rattus norvegicus [2] = test: Diuretic activity was evaluated by measuring amount of K+ during 0-6 hr in urine of normotensive saline loaded rats at 3.0mg/kg, po; format: ADME, organism-based; conditions: in vivo, 3 mg/kg; in short: as §1
Canis familiaris [3] = test: Diuretic activity was evaluated by measuring amount of Cl- during 0-6 h in urine of normotensive saline loaded dogs at 0.3mg/kg, po; format: ADME, organism-based, Canis lupus familiaris; conditions: dog, in vivo
In short: (§2)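 Conscious female dogs, each given one oral dose per experiment. Urine and heparinized venous plasma were taken at each collection time. Urine was centrifuged and chilled, and plasma was separated within 30 min. Both were assayed for Na+, K+, Cl−, urate and glucose. Results are mean excretion in mequiv kg−1 (6 h)−1, with at least two dogs per dose.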

Rattus norvegicus [4] = test: Diuretic activity was evaluated by measuring amount of K+ during 0-6 hr in urine of normotensive saline loaded rats at 10.0mg/kg, po; format: ADME, organism-based; conditions: in vivo, 10 mg/kg
In short: (§3)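 Male Sprague–Dawley rats (275–375 g), fed and watered ad libitum before testing but not during it, eight per group. Compound in 0.2% methylcellulose/water given orally at 2 mL/kg, immediately followed by a 0.9% saline load equal to 5% of body weight. Rats were kept in individual metabolism cages. Urine was sampled at 2, 6 and 24 h for volume, Na+, K+, Cl−, uric acid and osmolality.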

Canis familiaris [5] = test: Diuretic activity was evaluated by measuring amount of Na+ during 0-6 h in urine of normotensive saline loaded dogs at 1.0 mg/kg, po; format: ADME, organism-based, Canis lupus familiaris; design: dose 1 mg/kg, route oral; conditions: dog, in vivo
In short: (§4)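 Conscious dogs, each given a single oral dose per experiment, with at least two dogs per dose. Urine volume is measured; aliquots are centrifuged and chilled. Heparinized venous blood (4 mL) is drawn at each urine collection. Urine and plasma are analyzed for Na+, K+, Cl−, urate and glucose. Result is mean Na+ excretion in mequiv kg−1 (6 h)−1.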

[6] = Diuretic activity was evaluated by measuring amount of Cl- during 0-6 hr in urine of normotensive […] monkey at 1 mg/kg, po; format: ADME, organism-based; design: dose 1 mg/kg, route oral; conditions: simiiformes, in vivo
In short: (§5)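 Male and female cynomolgus monkeys, fasted 16–18 h with water until dosing, six per dose. Compound or vehicle was given by pediatric nasogastric tube, followed at once by a 50 mL/kg water load. Monkeys were kept in metabolism cages without food or water for 6 h. Urine was collected at 0–1, 1–2, 2–4 and 4–6 h, and volume, electrolytes, uric acid and glucose were measured.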

Canis familiaris [7] = test: Diuretic activity was evaluated by measuring amount of K+ during 0-6 hr in urine of normotensive saline loaded dogs at 0.1 mg/kg, po; format: ADME, organism-based, Canis lupus familiaris; design: dose 0.1 mg/kg, route oral; conditions: dog, in vivo; in short: as §2
Rattus norvegicus [8] = test: Diuretic activity was evaluated by measuring amount of K+ during 0-6 h in urine of normotensive saline loaded rats at 100.0 mg/kg, po; format: ADME, organism-based; design: dose 100 mg/kg, route oral; conditions: in vivo; in short: as §3
Rattus norvegicus [9] = test: Percent change of arterial blood pressure in spontaneously hypertensive rats at the dose of 3 mg/kg (p.o.) after […] (control BP(mm Hg)=221); format: functional; conditions: route oral
Canis familiaris [10] = test: Diuretic activity was evaluated by measuring amount of K+ during 0-6 hr in urine of normotensive saline loaded dogs at 0.3mg/kg, po; format: ADME, organism-based, Canis lupus familiaris; conditions: dog, in vivo; in short: as §2
Rattus norvegicus [11] = test: Diuretic activity was evaluated by measuring amount of Cl- during 0-6 hr in urine of normotensive saline loaded rats at 0.3mg/kg, po; format: ADME, organism-based; conditions: in vivo; in short: as §3
Rattus norvegicus [12] = test: Diuretic activity was evaluated by measuring amount of K+ during 0-6 h in urine of normotensive saline loaded rats at 1.0 mg/kg, po; format: ADME, organism-based; design: dose 1 mg/kg, route oral; conditions: in vivo; in short: as §3
[13] = Diuretic activity was evaluated by measuring amount of Na+ during 0-6 hr in urine of normotensive […] monkey at 10mg/kg, po; format: ADME, organism-based; conditions: simiiformes, in vivo
In short: (§6)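 Male and female cynomolgus monkeys, fasted 16–18 h with water until dosing, six per dose. Compound or vehicle is given through a nasogastric tube, then a 50 mL/kg water load. No food or water for 6 h in metabolism cages. Urine is collected at 0–1, 1–2, 2–4 and 4–6 h and analyzed for electrolytes, uric acid and glucose.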

[14] = Diuretic activity was evaluated by measuring amount of Na+ during 0-6 hr in urine of normotensive […] monkey at 1 mg/kg, po; format: ADME, organism-based; design: dose 1 mg/kg, route oral; conditions: simiiformes, in vivo; in short: as §6
Rattus norvegicus [15] = test: Percent change of arterial blood pressure in spontaneously hypertensive rats at the dose of 1 mg/kg (p.o.) after 24 hr (control BP(mm Hg)=215); format: functional; conditions: route oral
Rattus norvegicus [16] = test: Percent change of arterial blood pressure in spontaneously hypertensive rats at the dose of 1 mg/kg (p.o.) after […] (control BP(mm Hg)=215); format: functional; conditions: route oral
[17] = Diuretic activity was evaluated by measuring amount of Cl- during 0-6 h in urine of […] monkey at 30 mg/kg, po; format: ADME, organism-based; design: dose 30 mg/kg, route oral; conditions: simiiformes, in vivo; in short: as §5
Canis familiaris [18] = test: Diuretic activity was evaluated by measuring amount of Na+ during 0-6 h in urine of normotensive saline loaded dogs at 10.0mg/kg, po; format: ADME, organism-based, Canis lupus familiaris; conditions: dog, in vivo, 10 mg/kg; in short: as §4
Canis familiaris [19] = test: Diuretic activity was evaluated by measuring amount of K+ during 0-6 hr in urine of normotensive saline loaded dogs at 0.03mg/kg, po; format: ADME, organism-based, Canis lupus familiaris; conditions: dog, in vivo; in short: as §2
Canis familiaris [20] = test: Diuretic activity was evaluated by measuring amount of Cl- during 0-6 h in urine of normotensive saline loaded dogs at 1.0 mg/kg, po; format: ADME, organism-based, Canis lupus familiaris; design: dose 1 mg/kg, route oral; conditions: dog, in vivo; in short: as §2
Canis familiaris [21] = test: Diuretic activity was evaluated by measuring amount of Na+ during 0-6 h in urine of normotensive saline loaded dogs at 0.03 mg/kg, po; format: ADME, organism-based, Canis lupus familiaris; design: dose 0.03 mg/kg, route oral; conditions: dog, in vivo; in short: as §4
Canis familiaris [22] = test: Diuretic activity was evaluated by measuring amount of K+ during 0-6 hr in urine of normotensive saline loaded dogs at 3.0mg/kg, po; format: ADME, organism-based, Canis lupus familiaris; conditions: dog, in vivo, 3 mg/kg; in short: as §2
[23] = Diuretic activity was evaluated by measuring amount of Na+ during 0-6 hr in urine of normotensive […] monkey at 30mg/kg, po; format: ADME, organism-based; conditions: simiiformes, in vivo; in short: as §6
Rattus norvegicus [24] = test: Diuretic activity was evaluated by measuring amount of Na+ during 0-6 hr in urine of normotensive saline loaded rats at 1.0mg/kg, po; format: ADME, organism-based; conditions: in vivo, 1 mg/kg; in short: as §1
Canis familiaris [25] = test: Diuretic activity was evaluated by measuring amount of Cl- during 0-6 hr in urine of normotensive saline loaded dogs at 0.03mg/kg, po; format: ADME, organism-based, Canis lupus familiaris; conditions: dog, in vivo; in short: as §2
Canis familiaris [26] = test: Diuretic activity was evaluated by measuring amount of Na+ during 0-6 h in urine of normotensive saline loaded dogs at 0.3 mg/kg, po; format: ADME, organism-based, Canis lupus familiaris; design: dose 0.3 mg/kg, route oral; conditions: dog, in vivo; in short: as §4
Canis familiaris [27] = test: Diuretic activity was evaluated by measuring amount of Na+ during 0-6 hr in urine of normotensive saline loaded dogs at 0.1 mg/kg, po; format: ADME, organism-based, Canis lupus familiaris; design: dose 0.1 mg/kg, route oral; conditions: dog, in vivo; in short: as §4
Rattus norvegicus [28] = test: Percent change of arterial blood pressure in spontaneously hypertensive rats at the dose of 1 mg/kg (p.o.) after 6 hr (control BP(mm Hg)=215); format: functional; conditions: route oral
Canis familiaris [29] = test: Diuretic activity was evaluated by measuring amount of Cl- during 0-6 hr in urine of normotensive saline loaded dogs at 0.1 mg/kg, po; format: ADME, organism-based, Canis lupus familiaris; design: dose 0.1 mg/kg, route oral; conditions: dog, in vivo; in short: as §2

Structure (SMILES): CCOC(=O)COc1ccc(C(=O)c2ccc(O)c(CN)c2)c(Cl)c1Cl.Cl
- Diuretic activity (Rattus norvegicus [1]): 14.8 m equiv kg-1
- Diuretic activity (Rattus norvegicus [2]): 3.8 m equiv kg-1
- Diuretic activity (Canis familiaris [3]): 3 m equiv kg-1
- Diuretic activity (Rattus norvegicus [4]): 3.3 m equiv kg-1
- Diuretic activity (Canis familiaris [5]): 5 m equiv kg-1
- Diuretic activity [6]: 2.7 m equiv kg-1
- Diuretic activity (Canis familiaris [7]): 0.6 m equiv kg-1
- Diuretic activity (Rattus norvegicus [8]): 3.6 m equiv kg-1
- Change (Rattus norvegicus [9]): -22%
- Diuretic activity (Canis familiaris [10]): 1 m equiv kg-1
- Diuretic activity (Rattus norvegicus [11]): 11.3 m equiv kg-1
- Diuretic activity (Rattus norvegicus [12]): 3 m equiv kg-1
- Diuretic activity [13]: 6.6 m equiv kg-1
- Diuretic activity [14]: 2.7 m equiv kg-1
- Change (Rattus norvegicus [15]): -6%
- Change (Rattus norvegicus [16]): -17%
- Diuretic activity [17]: 6.9 m equiv kg-1
- Diuretic activity (Canis familiaris [18]): 6.3 m equiv kg-1
- Diuretic activity (Canis familiaris [19]): 0.3 m equiv kg-1
- Diuretic activity (Canis familiaris [20]): 6.2 m equiv kg-1
- Diuretic activity (Canis familiaris [21]): 0.5 m equiv kg-1
- Diuretic activity (Canis familiaris [22]): 1.8 m equiv kg-1
- Diuretic activity [23]: 6.4 m equiv kg-1
- Diuretic activity (Rattus norvegicus [24]): 12.8 m equiv kg-1
- Diuretic activity (Canis familiaris [25]): 0.5 m equiv kg-1
- Diuretic activity (Canis familiaris [26]): 2.7 m equiv kg-1
- Diuretic activity (Canis familiaris [27]): 0.7 m equiv kg-1
- Change (Rattus norvegicus [28]): -11%
- Diuretic activity (Canis familiaris [29]): 1 m equiv kg-1
